# Screens from PubChem.
# Insulin prom act: activators of insulin promoter-driven GFP, primary screen, imaging, TRM-6 cells, eGFP reporter, cell count. plate-scaled: unstimulated 0, stimulated control 100. activation, % at 2 µM. 130,000 tested, 0.81% active;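 active means activation at 2 µM above a set limit, confirmed on inspection of the cell images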;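 further: share of cells whose green reporter signal exceeds an intensity cutoff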
#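 Test system: human fetal islet-derived TRM-6 cells with tamoxifen-inducible insulin promoter–eGFP reporter; schedule: overnight tamoxifen, then two-day compound incubation at 37 °C; measured by: high-content imaging of fixed cells with Hoechst nuclear stain; evaluation: percent cells above green-intensity threshold, converted to percent activation versus plate controls; control set: stimulated and unstimulated wells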
# Numbers without * were called inactive; [ ] = remark or other dose. The full list was thinned out, with hits kept by preference.
SMILES,Insulin prom act
CCOC(=O)C(Cc1c[nH]c2ccccc12)NC(=O)c1ccco1 (centres undefined),-9.4
CCN(C(=O)COC(=O)/C=C/c1ccc(O)c(OC)c1)C1CCS(=O)(=O)C1 (centres undefined),-9.8
Cc1nnc(NC(=O)c2ccc(C)c(S(=O)(=O)N3CCCCCC3)c2)s1,1.8
Cn1nnnc1SCC(=O)Nc1ccccc1[N+](=O)[O-],0.0
COC(=O)C1=C(C)NC(=S)NC1c1ccc(-c2ccccc2C(=O)OC)o1 (centres undefined),428.6*
CCC(C)(C)NC(=O)CN(C(=O)c1snc(C(N)=O)c1N)c1ccc2c(c1)OCO2,8.6
CN(C)c1nc(N)nc(CSc2nnnn2-c2ccc(F)cc2)n1,7.7
Cc1cc(C)c(C)c(C(=O)CSc2nnc(C)c(=O)[nH]2)c1C,-2.9
COC(=O)CN(c1ccc(OCc2ccccc2)cc1)S(C)(=O)=O,7.0
O=C(Nc1ccc(Cl)cc1)OCCn1nnnc1C(c1ccccc1)N1CCOCC1 (centres undefined),88.6*
COC(=O)CCC(=O)Nc1cccc(Cl)c1,0.0
Cc1ccc(S(=O)(=O)NNC(=O)NC23CC4CC(CC(C4)C2)C3)cc1,-6.7
Cc1ccccc1N1C(=O)CC1(C#N)c1ccc(OCc2ccccc2)cc1 (centres undefined),9.7
Cc1cc(C(=O)CSc2nnc(-c3cccnc3)n2-c2ccccc2F)c(C)n1CC1CCCO1 (centres undefined),90.6*
O=C(c1ccco1)N1CCN(S(=O)(=O)Cc2ccc(Cl)cc2)CC1,420.0*
CCOc1ccc(Cl)cc1CSc1ncn[nH]1,0.0
COC(=O)c1cc(NC(=O)c2cccc(Cl)c2)c(=O)oc1/C=C/Nc1cc(C)cc(C)c1,809.1*
CNc1nc(C(=O)O)nc(N2CCOCC2)n1,272.2
c1ccc(-c2nnc(-c3ccccc3)o2)cc1,4.7
Cc1ccc(CNC(=O)C2CCN(S(=O)(=O)N3CCC4(CC3)OCCO4)CC2)cc1,-5.6
CCn1cc([N+](=O)[O-])c(C(=O)Nc2nc3ccc(OC)cc3s2)n1,0.0
N#Cc1sc2nc(-c3cccs3)cc(-c3ccccc3)c2c1N,0.0
CCn1ncc(Cl)c1C(=O)NC(=S)Nc1c(C)cc(C)cc1[N+](=O)[O-],292.9*
Cc1ccc(OCC(=O)Nc2cc(S(=O)(=O)N3CCCCC3)ccc2C)c([N+](=O)[O-])n1,-9.7
COCC(C)NC(=O)NC1(C(F)(F)F)Oc2ccc(Cl)cc2O1 (centres undefined),-71.4
SMILES,Insulin prom act
Cc1ccc(-c2nc(NCc3ccco3)n(S(C)(=O)=O)n2)cc1,-7.7
COc1ccc(CCNC(=O)COC(=O)c2cc(OC)c(OC)cc2OC)cc1OC,-9.1
CCCCCCN1C=CC(=C/C=C(\C#N)C(=O)OCC)C=C1,132.6*
Nc1nc(F)cc(NCc2ccccc2)n1,114.3
O=C1NCCN(Cc2cccc(Oc3ccccc3)c2)C1CC(=O)N1CCCO1 (centres undefined),0.0
Cn1c(CCN2CCOCC2)nc2cc(NC(=O)c3cccs3)ccc21,-8.3
COc1ccc(NC(=O)COC(=O)c2ncc(Cl)c(Cl)c2Cl)c(OC)c1,0.0
CCOc1cc(CNCCCN2CCOCC2)cc(Br)c1OCc1ccccc1Cl,114.3
O=C(CCn1c(=S)[nH]c2ccccc2c1=O)NCCc1ccc(Cl)cc1,-3.7
O=C(c1ccccn1)N(Cc1ccco1)C1(C(=O)NC2CCCC2)CCCCC1,80.6*
Cc1ccccc1NC(=O)COc1ccc(Br)cc1C,430.8*
Cc1ccc(NC(=O)c2ccc(-n3cccn3)c([N+](=O)[O-])c2)cc1C,218.2*
CN(C)S(=O)(=O)c1ccc(Cl)c(NC(=O)CSc2nc3ccccc3c(=O)n2CCCN2CCOCC2)c1,-9.1
COc1ccc(Nc2nc(NC(C)(C)C)nc(N3CCOCC3)n2)c(OC)c1,5.3
CC1=C/C(=N\Nc2ccccc2[N+](=O)[O-])CC(C)(C)C1,0.0
COc1ccc(C2(NC(C)=O)CCN(C(=O)c3cccs3)CC2)cc1,288.6
COC(=O)C(Cc1cnc(Cl)s1)(C(=O)OC)c1ccc([N+](=O)[O-])cc1,535.7*
COC(=O)c1cccc(NC(=O)/C=C/c2ccc([N+](=O)[O-])cc2)c1,0.0
COc1cccc(-c2csc3nc[nH]c(=O)c23)c1,-88.6
COc1ccc(C(=O)OCC(=O)Nc2ccc(F)cc2F)cc1OC,-2.6
CC(C)(C)NC(=O)c1ccc(NC(=O)C2COc3ccccc3O2)cc1 (centres undefined),9.4
Cc1ccc(S(=O)(=O)Nc2c(C)n(C)n(-c3ccccc3)c2=O)cc1C(=O)NCc1ccccn1,142.9*
Cc1ccccc1-c1noc(-c2cccs2)n1,-80.0
O=C(NCc1cccnc1)c1nc(-c2ccc(C(F)(F)F)cc2)no1,300.0*
O=C(N/N=C/c1cc([N+](=O)[O-])c(N2CCOCC2)cc1N1CCOCC1)c1cccnc1,-68.8
SMILES,Insulin prom act
CCSc1nnc(NS(=O)(=O)c2ccc(C)cc2)s1,0.0
CCOc1ccc2ccccc2c1/C=N/NC(=O)CC1(C)OCCCO1,0.0
COc1ccc2cc(CN(CC3CCCO3)C(=S)Nc3ccccc3)c(=O)[nH]c2c1 (centres undefined),-7.1
Cc1ccc(C)c(OC(=O)c2cncc(Br)c2)c1,0.0
CCn1c(SCc2ccccc2)nnc1-c1cccnc1,0.0
O=C(CSc1nc2ccccc2s1)Nc1nccs1,-2.8
CC(C)(C)OC(=O)N1CCCC1C(=O)NCCc1ccccc1 (centres undefined),9.1
N#C/C(=C\c1ccc([N+](=O)[O-])o1)C(=O)Nc1ccc(F)cc1,400.0*
Cc1ccc(NC(=O)CNC2CCS(=O)(=O)C2)cc1C (centres undefined),-2.9
O=C(Nc1nnc(SCc2ccc(F)cc2)s1)C1CC(=O)N(Cc2ccccc2)C1 (centres undefined),-1.3
NC(=O)c1ccc(/C=N/O)nc1,0.0
COC(=O)CCC(=O)NN1C(=O)c2ccccc2C1=O,9.5
Cc1ccc(S(=O)(=O)NNC(=O)c2cccc(O)c2)cc1,-6.7
C=CCN(Cc1nc(-c2ccc(OC)c(OC)c2)oc1C)C1CCS(=O)(=O)C1 (centres undefined),-7.1
O=C1c2ccccc2C(=O)N1CCC(=O)N1CCc2ccccc21,0.0
CC#C[C@]1(O)CC[C@H]2[C@@H]3CCC4=CC(=O)CCC4=C3[C@@H](c3ccc(N(C)C)cc3)C[C@@]21C,4.5
CCOC(=O)C1CCCN(C(=O)c2cc(-c3ccccc3)on2)C1 (centres undefined),31.8
CNS(=O)(=O)c1ccc(Oc2ccc(S(=O)(=O)NC)cc2)cc1,-71.4
Cc1ccc(/C=C/C(=O)NCCc2c[nH]c3ccccc23)o1,466.7*
Cc1cc(=O)oc2cc(OC(=O)c3cncc(Br)c3)ccc12,0.0
CCC(C)N1C(=O)/C(=C/c2c(NCCCOC(C)C)nc3c(C)cccn3c2=O)SC1=S (centres undefined),163.9*
CCCOC(=O)CCCCCCCCC(O)CN1CCCCC1 (centres undefined),0.0
COc1cccc(-c2nnc(NC(=O)c3ccc4ncsc4c3)o2)c1,0.0
CCNCc1ccccc1OCc1ccccc1,0.0
Brc1ccc(CSc2nnc3ccccn23)cc1,0.0
COc1cc(/C=C2\N=C(c3c(-c4ccccc4)noc3C)OC2=O)ccc1OC(C)=O,0.0
CN(C)c1ccc(/C=C/C(O)=C2/C(=O)N(C)C3(C)CC2c2ccccc2O3)cc1 (centres undefined),64.0
CN(C)S(=O)(=O)c1ccc(Oc2ccccc2)cc1,475.0*
O=C(c1ccc(F)cc1)N1CCCCC(S(=O)(=O)c2ccccc2)C1=O (centres undefined),118.8
